In ChEMBL document CHEMBL2062469, “1-(2-Mercaptobenzenesulfonyl)-3-hydroxyguanidines--novel potent antiproliferatives, synthesis and in vitro biological activity” (2012):

Assays:
Format in all cases: functional
SN12C = experiment: Cytostatic activity against human SN12C cells
How it was run: (§1)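 NCI-60 human tumor cell line screen run by the US National Cancer Institute under the NIH Developmental Therapeutics Program protocol. A single-dose prescreen at 10 µM came first. Selected compounds then went into the 5-dose assay. Cytostatic activity is reported as GI50 (µM).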

EKVX = experiment: Cytostatic activity against human EKVX cells; how it was run: as §1
NCI-H23 = experiment: Cytostatic activity against human NCI-H23 cells; how it was run: as §1
MDA-MB-435 = experiment: Cytostatic activity against human MDA-MB-435 cells; how it was run: as §1
HOP-62 = experiment: Cytostatic activity against human HOP62 cells; how it was run: as §1
NCI/ADR-RES = experiment: Cytostatic activity against human NCI-ADR-RES cells; how it was run: as §1
HCC 2998 = experiment: Cytostatic activity against human HCC2998 cells; how it was run: as §1
OVCAR-8 = experiment: Cytostatic activity against human OVCAR8 cells; how it was run: as §1
[1] = Cytostatic activity against human […] cells; how it was run: as §1
CCRF-CEM = experiment: Cytostatic activity against human CCRF-CEM cells; how it was run: as §1
RXF 393 = experiment: Cytostatic activity against human RXF393 cells; how it was run: as §1
MCF7 = experiment: Cytostatic activity against human MCF7 cells; how it was run: as §1
T47D = experiment: Cytostatic activity against human T47D cells
How it was run: (§2)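 Human tumour cell lines from the NCI-60 panel, tested at the US National Cancer Institute under the NIH Developmental Therapeutics Program protocol. A single-dose prescreen at 10 µM came first. Selected compounds then went to a 5-dose assay, which gave GI50 and TGI values in µM.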

NCI-H460 = experiment: Cytostatic activity against human NCI-H460 cells; how it was run: as §1
M14 = experiment: Cytostatic activity against human M14 cells; how it was run: as §1
SW-620 = experiment: Cytostatic activity against human SW620 cells; how it was run: as §2
NCI-H322M = experiment: Cytostatic activity against human NCI-H322M cells; how it was run: as §1
K562 = experiment: Cytostatic activity against human K562 cells; how it was run: as §1
SNB-19 = experiment: Cytostatic activity against human SNB19 cells; how it was run: as §1
BT-549 = experiment: Cytostatic activity against human BT549 cells; how it was run: as §1
U-251 = experiment: Cytostatic activity against human U251 cells; how it was run: as §2
SK-MEL-2 = experiment: Cytostatic activity against human SK-MEL-2 cells; how it was run: as §1
SR = experiment: Cytostatic activity against human SR cells; how it was run: as §2
PC-3 = experiment: Cytostatic activity against human PC3 cells; how it was run: as §1
ACHN = experiment: Cytostatic activity against human ACHN cells; how it was run: as §1
SF-268 = experiment: Cytostatic activity against human SF268 cells; how it was run: as §1
SK-MEL-5 = experiment: Cytostatic activity against human SK-MEL-5 cells; how it was run: as §1
SK-MEL-28 = experiment: Cytostatic activity against human SK-MEL-28 cells; how it was run: as §1
CAKI-1 = experiment: Cytostatic activity against human Caki1 cells; how it was run: as §1
MDA-MB-468 = experiment: Cytostatic activity against human MDA-MB-468 cells; how it was run: as §1
HCT-15 = experiment: Cytostatic activity against human HCT15 cells; how it was run: as §1
HT-29 = experiment: Cytostatic activity against human HT-29 cells; how it was run: as §1
NCI-H522 = experiment: Cytostatic activity against human NCI-H522 cells; how it was run: as §1
NCI-H226 = experiment: Cytostatic activity against human NCI-H226 cells; how it was run: as §1
HOP-92 = experiment: Cytostatic activity against human HOP92 cells; how it was run: as §1
Malme-3M = experiment: Cytostatic activity against human MALME-3M cells; how it was run: as §1
Hs-578T = experiment: Cytostatic activity against human Hs 578T cells; how it was run: as §1
SF-539 = experiment: Cytostatic activity against human SF539 cells; how it was run: as §1
UO-31 = experiment: Cytostatic activity against human UO31 cells; how it was run: as §2
OVCAR-4 = experiment: Cytostatic activity against human OVCAR4 cells; how it was run: as §1
OVCAR-5 = experiment: Cytostatic activity against human OVCAR5 cells; how it was run: as §1
MDA-MB-231 = experiment: Cytostatic activity against human MDA-MB-231/ATCC cells; how it was run: as §1
COLO 205 = experiment: Cytostatic activity against human COLO205 cells; how it was run: as §1
UACC-62 = experiment: Cytostatic activity against human UACC62 cells; how it was run: as §2
MOLT-4 = experiment: Cytostatic activity against human MOLT4 cells; how it was run: as §1
LOX IMVI = experiment: Cytostatic activity against human LOXIMVI cells; how it was run: as §1
SNB-75 = experiment: Cytostatic activity against human SNB75 cells; how it was run: as §2
KM12 = experiment: Cytostatic activity against human KM12 cells; how it was run: as §1
UACC-257 = experiment: Cytostatic activity against human UACC257 cells; how it was run: as §2
HCT-116 = experiment: Cytostatic activity against human HCT116 cells; how it was run: as §1
OVCAR-3 = experiment: Cytostatic activity against human OVCAR3 cells; how it was run: as §1
IGROV-1 = experiment: Cytostatic activity against human IGROV1 cells; how it was run: as §1
786-0 = experiment: Cytostatic activity against human 786-0 cells; how it was run: as §1
SK-OV-3 = experiment: Cytostatic activity against human SKOV3 cells; how it was run: as §1
SF-295 = experiment: Cytostatic activity against human SF295 cells; how it was run: as §1
A498 = experiment: Cytostatic activity against human A498 cells; how it was run: as §1
DU-145 = experiment: Cytostatic activity against human DU145 cells; how it was run: as §1

For `N=C(NO)NS(=O)(=O)c1cc(-c2nc(-c3ccccc3)no2)c(Cl)cc1SCc1ccccc1`, the GI50 (SN12C) was 1.53 µM, the TGI (SN12C) was 3.27 µM and the GI50 (EKVX) was 1.36 µM. The TGI (EKVX) was 2.71 µM, the GI50 (NCI-H23) was 1.86 µM and the TGI (NCI-H23) was 4.36 µM. The GI50 (MDA-MB-435) was 1.51 µM, the TGI (MDA-MB-435) was 3.08 µM and the GI50 (HOP-62) was 2.23 µM. The TGI (HOP-62) was 5.12 µM, the GI50 (NCI/ADR-RES) was 2.06 µM and the TGI (NCI/ADR-RES) was 5.05 µM. The GI50 (HCC 2998) was 2.01 µM, the TGI (HCC 2998) was 4.03 µM and the GI50 (OVCAR-8) was 1.72 µM. For the same compound, the TGI (OVCAR-8) was 3.82 µM, the GI50 [1] was 2.34 µM and the TGI [1] was 9.03 µM. It also gave a GI50 (CCRF-CEM) of 1.91 µM, a TGI (CCRF-CEM) of 5.3 µM and a GI50 (RXF 393) of 1.52 µM. The TGI (RXF 393) was 2.97 µM, the GI50 (MCF7) was 1.45 µM and the TGI (MCF7) was 2.97 µM. The GI50 (T47D) was 1.7 µM, the TGI (T47D) was 3.48 µM and the GI50 (NCI-H460) was 1.94 µM. For the same compound, the TGI (NCI-H460) was 3.95 µM, the GI50 (M14) was 2.15 µM and the TGI (M14) was 4.39 µM. For the same compound, the GI50 (SW-620) was 1.68 µM, the TGI (SW-620) was 3.21 µM and the GI50 (NCI-H322M) was 3.48 µM. The TGI (NCI-H322M) was 16.2 µM, the GI50 (K562) was 1.87 µM and the TGI (K562) was 4.74 µM. For the same compound, the GI50 (SNB-19) was 3.56 µM, the TGI (SNB-19) was 18.7 µM and the GI50 (BT-549) was 2.45 µM. The TGI (BT-549) was 5.23 µM, the GI50 (U-251) was 1.36 µM and the TGI (U-251) was 2.84 µM. For the same compound, the GI50 (SK-MEL-2) was 1.96 µM, the TGI (SK-MEL-2) was 4.03 µM and the GI50 (SR) was 1.43 µM. For the same compound, the TGI (SR) was 5.88 µM, the GI50 (PC-3) was 1.79 µM and the TGI (PC-3) was 3.88 µM. The GI50 (ACHN) was 2.02 µM, the TGI (ACHN) was 3.9 µM and the GI50 (SF-268) was 1.74 µM. For the same compound, the TGI (SF-268) was 3.95 µM, the GI50 (SK-MEL-5) was 1.48 µM and the TGI (SK-MEL-5) was 2.86 µM. The GI50 (SK-MEL-28) was 1.71 µM, the TGI (SK-MEL-28) was 3.46 µM and the GI50 (CAKI-1) was 1.67 µM. For the same compound, the TGI (CAKI-1) was 3.65 µM, the GI50 (MDA-MB-468) was 1.56 µM and the TGI (MDA-MB-468) was 3.04 µM. The GI50 (HCT-15) was 1.79 µM, the TGI (HCT-15) was 3.83 µM and the GI50 (HT-29) was 1.9 µM. It also gave a TGI (HT-29) of 3.49 µM, a GI50 (NCI-H522) of 1.32 µM and a TGI (NCI-H522) of 2.97 µM. The GI50 (NCI-H226) was 2.23 µM, the TGI (NCI-H226) was 4.8 µM and the GI50 (HOP-92) was 1.99 µM. For the same compound, the TGI (HOP-92) was 9.01 µM, the GI50 (Malme-3M) was 1.8 µM and the TGI (Malme-3M) was 7.42 µM. It also gave a GI50 (Hs-578T) of 2.55 µM, a TGI (Hs-578T) of 6.36 µM and a GI50 (SF-539) of 2.72 µM. It also gave a TGI (SF-539) of 6.44 µM, a GI50 (UO-31) of 1.4 µM and a TGI (UO-31) of 7.64 µM. It also gave a GI50 (OVCAR-4) of 1.6 µM, a TGI (OVCAR-4) of 4.06 µM and a GI50 (OVCAR-5) of 2.07 µM. For the same compound, the TGI (OVCAR-5) was 5.31 µM, the GI50 (MDA-MB-231) was 2.03 µM and the TGI (MDA-MB-231) was 5.24 µM. It also gave a GI50 (COLO 205) of 1.86 µM, a TGI (COLO 205) of 3.39 µM and a GI50 (UACC-62) of 1.84 µM. For the same compound, the TGI (UACC-62) was 3.83 µM, the GI50 (MOLT-4) was 1.45 µM and the TGI (MOLT-4) was 3.74 µM. For the same compound, the GI50 (LOX IMVI) was 1.63 µM, the TGI (LOX IMVI) was 4.09 µM and the GI50 (SNB-75) was 1.22 µM. The TGI (SNB-75) was 3.94 µM, the GI50 (KM12) was 1.77 µM and the TGI (KM12) was 3.55 µM. It also gave a GI50 (UACC-257) of 1.68 µM, a TGI (UACC-257) of 3.53 µM and a GI50 (HCT-116) of 1.67 µM. It also gave a TGI (HCT-116) of 3.32 µM, a GI50 (OVCAR-3) of 1.69 µM and a TGI (OVCAR-3) of 3.12 µM. It also gave a GI50 (IGROV-1) of 2.38 µM, a TGI (IGROV-1) of 7.53 µM and a GI50 (786-0) of 2.75 µM. It also gave a TGI (786-0) of 7.06 µM, a GI50 (SK-OV-3) of 2.2 µM and a TGI (SK-OV-3) of 4.55 µM. For the same compound, the GI50 (SF-295) was 2.05 µM, the TGI (SF-295) was 5.79 µM and the GI50 (A498) was 2.57 µM. For the same compound, the TGI (A498) was 7.85 µM, the GI50 (DU-145) was 1.71 µM and the TGI (DU-145) was 3.17 µM.
